Results on five molecules are retold here after ChEMBL document CHEMBL4433213, “Investigation on 2',3'-O-Substituted ATP Derivatives and Analogs as Novel P2X3 Receptor Antagonists” (ACS Med Chem Lett, 2019).

Some results are limits rather than exact numbers.

One test addresses T1, P2X purinoceptor 1 (Homo sapiens, UniProt P51575).
T1 sequence (P51575 whole entry): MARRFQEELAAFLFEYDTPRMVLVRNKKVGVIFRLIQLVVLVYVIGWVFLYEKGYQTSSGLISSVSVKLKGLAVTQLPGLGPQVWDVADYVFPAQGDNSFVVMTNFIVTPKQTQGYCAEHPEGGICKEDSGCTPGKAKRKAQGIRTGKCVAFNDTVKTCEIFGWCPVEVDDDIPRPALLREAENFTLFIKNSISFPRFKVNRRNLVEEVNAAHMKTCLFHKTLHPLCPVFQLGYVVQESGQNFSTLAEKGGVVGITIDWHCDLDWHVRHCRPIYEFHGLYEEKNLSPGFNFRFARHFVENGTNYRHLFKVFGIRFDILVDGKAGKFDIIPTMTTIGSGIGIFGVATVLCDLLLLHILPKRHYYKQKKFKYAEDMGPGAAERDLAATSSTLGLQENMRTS
As to the kind of experiment: Antagonist activity at human P2X1R transfected in human 1321N1 cells assessed as inhibition of ATP-induced calcium influx. The class given is cell-based. The method, boiled down:
(§1)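 1321N1 astrocytoma cells stably expressing human P2X1, P2X2, P2X3 or P2X4 receptor. Calcium influx was induced by ATP at the EC80 for each subtype. Results are given as IC50 (μM) or % inhibition at the indicated concentration.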

Test [1] deals with T2, P2X purinoceptor 3 (Mus musculus, UniProt Q3UR32).
T2 sequence (Q3UR32 whole entry): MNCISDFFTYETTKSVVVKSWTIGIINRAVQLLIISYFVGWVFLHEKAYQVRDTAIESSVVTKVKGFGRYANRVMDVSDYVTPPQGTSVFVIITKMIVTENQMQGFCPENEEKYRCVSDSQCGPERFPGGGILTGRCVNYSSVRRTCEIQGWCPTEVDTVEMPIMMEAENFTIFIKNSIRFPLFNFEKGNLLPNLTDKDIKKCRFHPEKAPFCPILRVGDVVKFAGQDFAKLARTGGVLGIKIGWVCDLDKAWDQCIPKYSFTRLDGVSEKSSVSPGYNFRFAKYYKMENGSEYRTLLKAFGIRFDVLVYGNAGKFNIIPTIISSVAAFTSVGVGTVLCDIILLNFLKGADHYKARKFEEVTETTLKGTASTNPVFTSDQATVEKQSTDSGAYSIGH
As to the kind of experiment: Antagonist activity at P2X3R in mouse TG sensory neurons assessed as inhibition of P2X3R agonist alpha,beta-meATP-induced current at -65 mV holding potential by whole cell voltage clamp method. Put shortly:
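Mouse trigeminal sensory neurons were recorded by whole-cell patch clamp. Test compound (0.001–10 μM) was applied before 10 μM α,β-meATP, and inhibition of the agonist-evoked P2X3 current was measured. IC50 was taken from concentration–inhibition curves. N = 5–6 cells.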

The target of test [2] is T3, P2X purinoceptor 1 (Homo sapiens) (UniProt P51575).
T3 sequence (whole entry): T1 sequence (P51575 whole entry)
Description: Antagonist activity at human P2X1R transfected in human 1321N1 cells assessed as inhibition of ATP-induced calcium influx relative to control. The note with it: concentration not given here. Type of test: cell-based. The method, boiled down: as §1

In the next test the target is T4, P2X purinoceptor 2 (Homo sapiens, UniProt Q9UBL9).
T4 sequence (Q9UBL9 whole entry): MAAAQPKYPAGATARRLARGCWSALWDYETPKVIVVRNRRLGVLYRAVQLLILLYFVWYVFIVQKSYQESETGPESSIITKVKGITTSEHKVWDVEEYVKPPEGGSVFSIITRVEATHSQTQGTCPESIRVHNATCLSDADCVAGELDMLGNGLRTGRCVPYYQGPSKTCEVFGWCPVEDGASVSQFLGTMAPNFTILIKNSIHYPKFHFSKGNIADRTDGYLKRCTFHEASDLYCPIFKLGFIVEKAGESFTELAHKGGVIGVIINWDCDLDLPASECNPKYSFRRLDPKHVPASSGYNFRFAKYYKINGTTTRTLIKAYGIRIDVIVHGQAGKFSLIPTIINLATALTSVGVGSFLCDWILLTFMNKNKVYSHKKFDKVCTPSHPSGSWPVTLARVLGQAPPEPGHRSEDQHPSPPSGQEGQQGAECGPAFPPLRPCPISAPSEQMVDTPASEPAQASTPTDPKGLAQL
Description: Antagonist activity at human P2X2R transfected in human 1321N1 cells assessed as inhibition of ATP-induced calcium influx. The class given is cell-based. The method, boiled down:
as §1

Test [3] concerns the target T5, P2X purinoceptor 2 (Homo sapiens) (UniProt Q9UBL9).
T5 sequence (whole entry): T4 sequence (Q9UBL9 whole entry)
As to the kind of experiment: Antagonist activity at human P2X2R transfected in human 1321N1 cells assessed as inhibition of ATP-induced calcium influx relative to control. The class given is cell-based. As to conditions: concentration not given here. The method, boiled down: as §1

The target of test [4] is T6, P2X purinoceptor 3 (Homo sapiens, UniProt P56373).
T6 sequence (P56373 whole entry): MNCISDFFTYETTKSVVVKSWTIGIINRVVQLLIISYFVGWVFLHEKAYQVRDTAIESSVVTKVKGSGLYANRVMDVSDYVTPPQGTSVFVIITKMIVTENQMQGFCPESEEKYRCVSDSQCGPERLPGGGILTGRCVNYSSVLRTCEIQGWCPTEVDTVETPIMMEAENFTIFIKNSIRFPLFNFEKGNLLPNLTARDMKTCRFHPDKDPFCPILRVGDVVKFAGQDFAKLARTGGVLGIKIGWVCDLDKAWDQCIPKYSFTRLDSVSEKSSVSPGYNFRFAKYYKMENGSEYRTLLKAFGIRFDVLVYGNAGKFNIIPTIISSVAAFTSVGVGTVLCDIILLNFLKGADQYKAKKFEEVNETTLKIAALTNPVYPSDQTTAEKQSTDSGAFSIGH
Description: Antagonist activity at human P2X3R transfected in human 1321N1 cells assessed as inhibition of ATP-induced calcium influx. The class given is cell-based. Put shortly: as §1

For another test, the target named is T7, P2X purinoceptor 4 (Homo sapiens, UniProt Q99571).
T7 sequence (Q99571 whole entry): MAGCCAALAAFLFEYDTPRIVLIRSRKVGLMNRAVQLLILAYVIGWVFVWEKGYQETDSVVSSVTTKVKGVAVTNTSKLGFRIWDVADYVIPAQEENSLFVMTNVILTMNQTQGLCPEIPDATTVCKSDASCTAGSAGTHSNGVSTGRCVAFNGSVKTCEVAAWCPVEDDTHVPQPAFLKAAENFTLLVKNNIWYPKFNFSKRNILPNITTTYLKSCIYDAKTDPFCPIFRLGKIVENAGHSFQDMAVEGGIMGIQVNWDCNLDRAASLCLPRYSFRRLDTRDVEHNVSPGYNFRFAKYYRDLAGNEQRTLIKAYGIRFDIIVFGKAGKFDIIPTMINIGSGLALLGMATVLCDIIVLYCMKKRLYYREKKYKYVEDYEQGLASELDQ
Description: Antagonist activity at human P2X4R transfected in human 1321N1 cells assessed as inhibition of ATP-induced calcium influx. The class given is cell-based. Put shortly: as §1

A further test concerns the target T8, P2X purinoceptor 7 (Homo sapiens, UniProt Q99572).
T8 sequence (Q99572 whole entry): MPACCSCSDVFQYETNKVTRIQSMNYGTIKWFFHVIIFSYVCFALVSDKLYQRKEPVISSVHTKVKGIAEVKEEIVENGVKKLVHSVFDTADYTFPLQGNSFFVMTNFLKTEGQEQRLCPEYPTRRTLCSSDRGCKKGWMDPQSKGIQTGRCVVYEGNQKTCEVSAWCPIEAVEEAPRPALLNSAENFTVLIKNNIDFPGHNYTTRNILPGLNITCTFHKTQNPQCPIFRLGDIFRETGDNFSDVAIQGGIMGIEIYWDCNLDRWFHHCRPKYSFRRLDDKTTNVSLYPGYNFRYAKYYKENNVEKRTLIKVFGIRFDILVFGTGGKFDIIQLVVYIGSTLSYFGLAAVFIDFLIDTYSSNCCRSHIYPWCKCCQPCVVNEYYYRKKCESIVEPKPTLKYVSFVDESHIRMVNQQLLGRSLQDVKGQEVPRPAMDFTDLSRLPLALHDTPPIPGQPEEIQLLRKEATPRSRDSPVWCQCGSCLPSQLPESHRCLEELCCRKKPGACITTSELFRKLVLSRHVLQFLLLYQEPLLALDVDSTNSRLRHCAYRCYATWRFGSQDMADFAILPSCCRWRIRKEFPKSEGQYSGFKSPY
Description: Antagonist activity at human P2X7R transfected in human 1321N1 cells assessed as inhibition of Bz-ATP-induced calcium influx. Type of test: cell-based.

For test [5], the target named is T9, P2X purinoceptor 7 (Homo sapiens) (UniProt Q99572).
T9 sequence (whole entry): T8 sequence (Q99572 whole entry)
As to the kind of experiment: Antagonist activity at human P2X7R transfected in human 1321N1 cells assessed as inhibition of Bz-ATP-induced calcium influx relative to control. The class given is cell-based. As to conditions: concentration not given here.

For test [6], the species on record is Homo sapiens. As to the kind of experiment: Selectivity ratio of IC50 for human P2X4R transfected in human […] 1321N1 cells to IC50 for human transfected in human 1321N1 cells. Type of test: cell-based.
The species entered for test [7] is Homo sapiens. As to the kind of experiment: Selectivity ratio of IC50 for human P2X7R transfected in human […] 1321N1 cells to IC50 for human transfected in human 1321N1 cells. Type of test: cell-based.
The species named for test [8] is Homo sapiens. Description: Selectivity ratio of IC50 for human P2X1R transfected in human […] 1321N1 cells to IC50 for human transfected in human 1321N1 cells. The class given is cell-based.
Test [9] concerns the target T10, P2X purinoceptor 3 (Homo sapiens) (UniProt P56373).
T10 sequence (whole entry): T6 sequence (P56373 whole entry)
As to the kind of experiment: Antagonist activity at human P2X3R transfected in human 1321N1 cells assessed as inhibition of ATP-induced calcium influx relative to control. Type of test: cell-based. As to conditions: concentration not given here. The method, boiled down: as §1

The target in test [10] is T11, P2X purinoceptor 4 (Homo sapiens) (UniProt Q99571).
T11 sequence (whole entry): T7 sequence (Q99571 whole entry)
Description: Antagonist activity at human P2X4R transfected in human 1321N1 cells assessed as inhibition of ATP-induced calcium influx relative to control. The class given is cell-based. The note with it: concentration not given here. The method, boiled down: as §1

Consider `Nc1ncnc2c1ncn2[C@@H]1O[C@H](COP(=O)(O)OP(=O)(O)OP(=O)(O)O)[C@H]2O[C@H](c3ccccc3)O[C@H]21`, for which the IC50 on P2X purinoceptor 1 is > 100 µM; at P2X purinoceptor 3 [1], 211 nM; at P2X purinoceptor 2, > 100 µM; at P2X purinoceptor 3 [4], 5.83 µM; on P2X purinoceptor 4 it was 12.4 µM; on P2X purinoceptor 7, > 100 µM. The inhibition in test [2] was determined as 27%; in test [3], 16%; in test [5], 21%.

In the case of `Nc1ncnc2c1ncn2[C@@H]1O[C@H](COP(=O)(O)OP(=O)(O)OP(=O)(O)O)[C@H]2O[C@@H](c3ccccc3)O[C@H]21`, the IC50 was ≥ 10 µM at P2X purinoceptor 1; 81 nM on P2X purinoceptor 3 [1]; > 100 µM on P2X purinoceptor 2; 0.611 µM on P2X purinoceptor 3 [4]; 11 µM on P2X purinoceptor 4; 8.53 µM at P2X purinoceptor 7. The values for the inhibition in test [2] and in [3] were 44% and 18%, respectively. For the same molecule, the Ratio IC50 came out at 14 in the test filed under Homo sapiens [6] and 18 in the test filed under Homo sapiens [7].

Turning to `Nc1ncnc2c1ncn2[C@@H]1O[C@H](COP(=O)(O)OP(=O)(O)OP(=O)(O)O)[C@H]2OC3(CCCCC3)O[C@H]21`, the IC50 on P2X purinoceptor 1 is 8.06 µM; at P2X purinoceptor 3 [1] it was 83 nM; on P2X purinoceptor 2 it was > 100 µM; at P2X purinoceptor 3 [4], 0.883 µM; on P2X purinoceptor 4 it was 29.6 µM; at P2X purinoceptor 7, > 100 µM. The inhibition in test [3] was 20%; in test [5], 30%. For the same molecule, in the test filed under Homo sapiens [8], the Ratio IC50 came out at 10.

For `CC1(C)O[C@@H]2[C@H](O1)[C@@H](C(=O)N[C@@H](CCC(=O)O)C(=O)O)O[C@H]2n1cnc2c(N)ncnc21`, the IC50 was > 100 µM on P2X purinoceptor 1; > 100 µM on P2X purinoceptor 2; > 100 µM on P2X purinoceptor 3 [4]; > 100 µM on P2X purinoceptor 4; > 30 µM at P2X purinoceptor 7. The inhibition in [2] was 21%; in test [3] it was 6%; in test [9] it was 15%; in test [10] it was -6%; in test [5], -9%.

For `CC1(C)O[C@@H]2[C@H](O1)[C@@H](COC(=O)c1cc(C(=O)O)c(C(=O)O)cc1C(=O)O)O[C@H]2n1cnc2c(N)ncnc21`, the IC50 at P2X purinoceptor 1 is > 10 µM; on P2X purinoceptor 2, > 10 µM; on P2X purinoceptor 3 [4], ≥ 100 µM; at P2X purinoceptor 4, > 30 µM; at P2X purinoceptor 7 it was > 30 µM. For the same molecule, the inhibition was 13% in test [2], 30% in [3], 56% in test [9] and 35% in test [10].

Broadly, the IC50 is the midpoint of a concentration-inhibition curve. For orientation: inhibition means the relative decrease from the control value, in per cent.
